{"source": "ChEMBL document CHEMBL5331102", "about": "“Novel S1R agonists counteracting NMDA excitotoxicity and oxidative stress: A step forward in the discovery of neuroprotective agents” (Eur J Med Chem, 2023)", "key": {"[1]": {"molecular_target": "Glutamate [NMDA] receptor (Homo sapiens) (UniProt Q05586+Q12879+Q13224+O15399+O60391+Q14957+Q8TCU5)", "assay": "Displacement of [3H]CGP39653 from human NMDAR at 25 nM by scintillation counting analysis", "format": "protein-complex assay", "in_short": "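NMDA receptor binding with [3H]CGP39653 (5 nM) as radioligand, test compound at 25 nM; displacement read by scintillation counting and reported as % inhibition of control specific binding.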"}, "[2]": {"molecular_target": "Sigma non-opioid intracellular receptor 1 (Homo sapiens, UniProt Q99720)", "sequence (Q99720 whole entry)": "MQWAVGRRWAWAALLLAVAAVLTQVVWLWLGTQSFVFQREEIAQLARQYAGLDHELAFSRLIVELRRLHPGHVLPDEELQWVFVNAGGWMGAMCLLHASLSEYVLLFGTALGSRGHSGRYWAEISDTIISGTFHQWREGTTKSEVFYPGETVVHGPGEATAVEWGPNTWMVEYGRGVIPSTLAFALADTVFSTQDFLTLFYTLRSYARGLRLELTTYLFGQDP", "assay": "Displacement of [3H]-(+)-pentazocine from sigma 1 receptor (unknown origin) assessed as inhibition constant by scintillation counting analysis", "in_short": "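Radioligand displacement at S1R with [3H](+)pentazocine (15 nM) and at S2R with [3H]DTG (25 nM); S2R assay includes 1 μM cold (+)pentazocine to mask S1R sites. Bound radioactivity counted by scintillation. IC50 and Hill slope from non-linear Hill fit of competition curves; Ki by Cheng–Prusoff using radioligand concentration and KD from Scatchard plot.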"}, "[3]": {"assay": "Selectivity index, ratio of Ki for displacement of [3H]DTG from sigma 2 receptor (unknown origin) to Ki for displacement of [3H]-(+)-pentazocine from sigma 1 receptor (unknown origin)"}, "SH-SY5Y [4]": {"tested_on": "SH-SY5Y", "assay": "Cytotoxicity against human SH-SY5Y cells assessed as cell death at 0.1 to 50 uM incubated for 72 hrs by MTT assay", "format": "toxicity, cell-based", "details": "dose 0.1-50 µM", "in_short": "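SH-SY5Y cells kept in DMEM/10% FBS, 2 mM glutamine, 37 °C, 5% CO2; ~7000 cells/well, after 1 day given compound (six concentrations, 0.1–100 μM; DMSO stocks 10 mM) in 2% FBS medium for 72 h. MTT (0.5% w/v, 2 h), formazan dissolved in DMSO, absorbance read; triplicates, % of untreated control.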"}, "PC-12": {"tested_on": "PC-12", "assay": "Neuroprotective activity in rat PC12 cells assessed as induction of NGF-mediated neurite outgrowth at 0.1 to 5 uM in presence of NE-100 by neurite outgrowth assay", "format": "functional, cell-based", "details": "dose 0.1-5 µM", "in_short": "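PC12 cells stimulated with NGF (2.5 nM) and treated with compound up to 5 μM, alone or after pre-treatment with S1R antagonist NE-100 (3 μM); read-out is percentage of cells bearing neurite sprouts; mean ± SEM of three independent experiments.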"}, "SH-SY5Y [5]": {"tested_on": "SH-SY5Y", "assay": "Neuroprotective activity in human SH-SY5Y cells assessed as prevention of oligomycin induced cell damage by measuring cell viability at 0.1 to 5 uM incubated for 24 hrs in presence of oligomycin by MTT assay", "format": "functional, cell-based", "details": "dose 0.1-5 µM", "in_short": "(§1)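 SH-SY5Y cells (~7000/well) co-incubated 24 h at 37 °C in 2% FBS medium with toxic stimulus (NMDA 250 μM or oligomycin 2.5 μM) plus compound at 0.1–5 μM. Viability by MTT, expressed as % of control.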"}, "SH-SY5Y [6]": {"tested_on": "SH-SY5Y", "assay": "Neuroprotective activity in human SH-SY5Y cells assessed as prevention of NMDA induced cytotoxicity by measuring cell viability at 0.1 to 5 uM incubated for 24 hrs in presence of NMDA by MTT assay", "format": "functional, cell-based", "details": "dose 0.1-5 µM", "in_short": "as §1"}, "SH-SY5Y [7]": {"tested_on": "SH-SY5Y", "assay": "Neuroprotective activity in human SH-SY5Y cells assessed as prevention of NMDA induced cytotoxicity by measuring cell viability at 1 uM preincubated with PB212 for 1hrs followed by compound addition in presence of NMDA and measured after 24 hrs by MTT assay", "format": "functional, cell-based", "in_short": "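SH-SY5Y cells pre-incubated 1 h with S1R antagonist PB212 (5 μM), then treated with compound (1 or 5 μM) plus PB212 (5 μM) and either rotenone 25 μM or NMDA 250 μM for 24 h; viability by MTT; two-way ANOVA with Bonferroni post hoc test.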"}, "PANC-1 [8]": {"tested_on": "PANC-1", "assay": "Cytotoxicity against human PANC-1 cells assessed as reduction in cell survival rate at 100 uM incubated for 48 to 72 hrs by MTT assay", "format": "toxicity, cell-based", "details": "panc-1, 100 µM, time 48-72 hrs", "in_short": "(§2)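 Cancer lines grown in Ham's F-12K or DMEM with 10% FBS, used in exponential growth; seeded 2500 cells/well, exposed to 0.1–100 μM for 24, 48 and 72 h continuous. Viability by CellTiter 96 AQueous One (tetrazolium) absorbance at 490 nm; three independent experiments in quadruplicate, % survival vs untreated.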"}, "LoVo [9]": {"tested_on": "LoVo", "assay": "Cytotoxicity against human LoVo cells assessed as reduction in cell survival rate at 100 uM incubated for 48 to 72 hrs by MTT assay", "format": "toxicity, cell-based", "details": "time 48-72 hrs", "in_short": "as §2"}, "PANC-1 [10]": {"tested_on": "PANC-1", "assay": "Cytotoxicity against human PANC-1 cells assessed as reduction in cell survival rate at <=10 uM incubated for 24 to 72 hrs by MTT assay", "format": "toxicity, cell-based", "details": "panc-1, 10 µM, time 24-72 hrs", "in_short": "as §2"}, "LoVo [11]": {"tested_on": "LoVo", "assay": "Cytotoxicity against human LoVo cells assessed as reduction in cell survival rate at <=10 uM incubated for 24 to 72 hrs by MTT assay", "format": "toxicity, cell-based", "details": "time 24-72 hrs", "in_short": "as §2"}, "[12]": {"assay": "Thermodynamic solubility of the compound in KH2PO4/Na2HPO4 buffer at pH 7.4 incubated for 24 hrs", "format": "physicochemical", "details": "read-out: Therm_solubility", "in_short": "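10 mM DMSO stock diluted 1:100 into buffer (HCl/KCl pH 1.2; KH2PO4/NaOH pH 6.8; KH2PO4/Na2HPO4 pH 7.4), 1% v/v DMSO final; shaken 24 h at 1200 rpm, filtered through 0.45 μm polycarbonate membrane, filtrate diluted 1:1 with MeOH and analysed.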"}, "[13]": {"assay": "Toxicity in Zebrafish embryos assessed as morphological abnormality at 0.1 to 50 uM incubated for 5 days by Teratogenic test", "parameters": "species or system Danio rerio, Embryo", "details": "in vivo, 120 h, dose 0.1-50 µM, time 5 day", "in_short": "(§3)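 Tg(GFAP:GFP) zebrafish embryos from 2 female × 1 male matings, 8 embryos per control or concentration, exposed from 1 h post-fertilization and kept at 28 °C for about 5 days without medium change. At 5 dpf (120 h) mortality and developmental abnormalities (tail shape, heart, pigmentation) were scored, with morphology given a severity score.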"}, "[14]": {"assay": "Toxicity in Zebrafish embryos assessed as decrease in embryo vitality rate at 10 to 50 uM incubated for 5 days by Teratogenic test", "parameters": "species or system Danio rerio", "details": "in vivo, 120 h, dose 10-50 µM, time 5 day", "in_short": "as §3"}, "[15]": {"assay": "Toxicity in Zebrafish embryos assessed as increase in embryo vitality structure damage at 10 to 50 uM incubated for 5 days by Teratogenic test", "parameters": "species or system Danio rerio", "details": "in vivo, 120 h, dose 10-50 µM, time 5 day", "in_short": "as §3"}, "[16]": {"assay": "Toxicity in Zebrafish embryos assessed as death at 10 uM incubated for 5 days by Teratogenic test", "parameters": "species or system Danio rerio, Embryo", "details": "in vivo, time 5 day, read-out: Activity", "in_short": "as §3"}, "[17]": {"assay": "Toxicity in Zebrafish embryos assessed as morphological abnormality by observing short and up-curved tail at 10 uM incubated for 5 days by Teratogenic test", "parameters": "species or system Danio rerio", "details": "in vivo, 120 h, time 5 day", "in_short": "(§4)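 Tg(GFAP:GFP) zebrafish embryos, 8 per group, exposed from 1 h post-fertilization to increasing compound concentrations at 28 °C for about 5 days without medium change; mortality, developmental defects and morphology score assessed at 5 dpf.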"}, "[18]": {"assay": "Toxicity in Zebrafish embryos assessed as death at 50 uM incubated for 5 days by Teratogenic test", "parameters": "species or system Danio rerio, Embryo", "details": "in vivo, 120 h, time 5 day", "in_short": "as §3"}, "[19]": {"assay": "Toxicity in Zebrafish embryos assessed as variation in embryo morphology score at 10 uM incubated for 5 days by Teratogenic test", "parameters": "species or system Danio rerio", "details": "in vivo, 120 h, time 5 day", "in_short": "as §4"}, "SH-SY5Y [20]": {"tested_on": "SH-SY5Y", "assay": "Cytotoxicity against human SH-SY5Y cells assessed as cell viability at 100 uM incubated for 72 hrs by MTT assay"}}, "note": "Active and inactive are the calls of the source. No cut-off for these calls is given here.", "data": [{"molecule": "c1ccc(CC2CCN(CCCOc3ccccc3)CC2)cc1", "values": [{"measurement": "Activity", "setting": "[1]", "result": "< 11.9", "unit": "%"}, {"measurement": "Ki", "setting": "[2]", "result": 1.1, "unit": "nM"}, {"measurement": "Ratio Ki", "setting": "[3]", "result": 80}, {"measurement": "Activity", "setting": "SH-SY5Y [4]", "result": "Non-Toxic"}, {"measurement": "Activity", "setting": "PC-12", "result": "inactive"}, {"measurement": "Activity", "setting": "SH-SY5Y [5]", "result": "inactive"}, {"measurement": "Activity", "setting": "SH-SY5Y [6]", "result": "Active"}, {"measurement": "Activity", "setting": "SH-SY5Y [7]", "result": "inactive"}, {"measurement": "Activity", "setting": "PANC-1 [8]", "result": 20, "unit": "%"}, {"measurement": "Activity", "setting": "LoVo [9]", "result": 40, "unit": "%"}, {"measurement": "Activity", "setting": "PANC-1 [10]", "result": "Non-Toxic"}, {"measurement": "Activity", "setting": "LoVo [11]", "result": "Non-Toxic"}, {"measurement": "solubility thermodynamic at 24 h", "setting": "[12]", "result": 2800, "unit": "µg/mL"}, {"measurement": "Activity", "setting": "[13]", "result": "Toxic"}, {"measurement": "Activity", "setting": "[14]", "result": "Toxic"}, {"measurement": "Activity", "setting": "[15]", "result": "Toxic"}, {"measurement": "mortality at 120 h, 10 µM", "setting": "[16]", "result": 100, "unit": "%"}, {"measurement": "Activity", "setting": "[17]", "result": "Toxic"}, {"measurement": "Activity", "setting": "[18]", "result": "Toxic"}, {"measurement": "Activity", "setting": "[19]", "result": "Non-Toxic"}, {"measurement": "Activity", "setting": "SH-SY5Y [20]", "result": 82, "unit": "%"}]}, {"molecule": "c1ccc(CC2CCN(CCOc3ccccc3)CC2)cc1", "values": [{"measurement": "Activity", "setting": "[1]", "result": "< 11.9", "unit": "%"}, {"measurement": "Ki", "setting": "[2]", "result": 0.93, "unit": "nM"}, {"measurement": "Ratio Ki", "setting": "[3]", "result": 77}, {"measurement": "Activity", "setting": "SH-SY5Y [4]", "result": "Non-Toxic"}, {"measurement": "Activity", "setting": "PC-12", "result": "inactive"}, {"measurement": "Activity", "setting": "SH-SY5Y [5]", "result": "inactive"}, {"measurement": "Activity", "setting": "SH-SY5Y [6]", "result": "Active"}, {"measurement": "Activity", "setting": "SH-SY5Y [7]", "result": "inactive"}, {"measurement": "Activity", "setting": "PANC-1 [8]", "result": 20, "unit": "%"}, {"measurement": "Activity", "setting": "LoVo [9]", "result": 40, "unit": "%"}, {"measurement": "Activity", "setting": "PANC-1 [10]", "result": "Non-Toxic"}, {"measurement": "Activity", "setting": "LoVo [11]", "result": "Non-Toxic"}, {"measurement": "solubility thermodynamic at 24 h", "setting": "[12]", "result": 7800, "unit": "µg/mL"}, {"measurement": "Activity", "setting": "[13]", "result": "Toxic"}, {"measurement": "Activity", "setting": "[14]", "result": "Toxic"}, {"measurement": "Activity", "setting": "[15]", "result": "Toxic"}, {"measurement": "mortality at 120 h, 10 µM", "setting": "[16]", "result": 50, "unit": "%"}, {"measurement": "Activity", "setting": "[17]", "result": 75, "unit": "%"}, {"measurement": "Activity", "setting": "[18]", "result": "Toxic"}, {"measurement": "Activity", "setting": "[19]", "result": "Toxic"}, {"measurement": "Activity", "setting": "SH-SY5Y [20]", "result": 76, "unit": "%"}]}]}
